In ChEMBL document CHEMBL3632559, “α-Halogenated oxaphosphinanes: Synthesis, unexpected reactions and evaluation as inhibitors of cancer cell proliferation” (Eur J Med Chem, 2015):

What was measured:
MDA-MB-435 [1] = assay: Antiinvasive activity in human MDA-MB-435 cells after 24 hrs by matrigel assay in presence of HGF; assay type: functional, cell-based; settings: read-out: Ki
How it was run: (§1)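 Boyden chamber inserts loaded with Matrigel diluted 33-fold in PBS, with HGF in the lower chamber. Cells resuspended in DMEM with 0.1% BSA were plated in the upper compartment and incubated 24 h with or without compound. Cells on the lower membrane surface were methanol-fixed, crystal violet-stained and counted. % Inh was computed against untreated migration. Run in triplicate. EC50/Ki were obtained by Hill fit of dose-log response curves.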

MDA-MB-435 [2] = assay: Antimigratory activity in human MDA-MB-435 cells after 24 hrs by laminin-coated boyden chamber assay; assay type: functional, cell-based
How it was run: (§2)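 Boyden chamber inserts were coated overnight with laminin, fibronectin or vitronectin (human plasma), PBS-washed and blocked 1 h with 0.5% BSA. Cells in DMEM/0.1% BSA were placed in the upper compartment for 24 h with or without compound. Non-migrating cells were wiped off; lower-side cells were methanol-fixed, crystal violet-stained and counted. Run in triplicate. Ki came from Hill fit of dose-log response curves.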

MDA-MB-435 [3] = assay: Antiproliferative activity against human MDA-MB-435 cells after 72 hrs by MTT assay; assay type: functional, cell-based; settings: MDA-MB-435, 72 h
MDA-MB-435 [4] = assay: Antimigratory activity in human MDA-MB-435 cells after 24 hrs by vitronectin-coated boyden chamber assay; assay type: functional, cell-based; how it was run: as §2
DU-145 = assay: Antiproliferative activity against human DU145 cells after 72 hrs by MTT assay; assay type: functional, cell-based
MDA-MB-231 = assay: Antiproliferative activity against human MDA-MB-231 cells after 72 hrs by MTT assay; assay type: functional, cell-based
[5] = Antiproliferative activity against mouse B16F10 cells after 72 hrs by MTT assay; assay type: functional, cell-based; settings: B16-F10, 72 h
[6] = Antiproliferative activity against human HuH7 cells after 72 hrs by MTT assay; assay type: functional, cell-based; settings: Huh-7, 72 h
[7] = Antimigratory activity in mouse B16F10 cells after 24 hrs by vitronectin-coated boyden chamber assay; assay type: functional, cell-based; settings: b16-f10; how it was run: as §2
[8] = Antimigratory activity in mouse B16F10 cells after 24 hrs by laminin-coated boyden chamber assay; assay type: functional, cell-based; settings: b16-f10; how it was run: as §2
[9] = Antimigratory activity in mouse B16F10 cells after 24 hrs by fibronectin-coated boyden chamber assay; assay type: functional, cell-based; settings: b16-f10; how it was run: as §2
Caco-2 = assay: Antiproliferative activity against human Caco2 cells after 72 hrs by MTT assay; assay type: functional, cell-based
MDA-MB-435 [10] = assay: Antimigratory activity in human MDA-MB-435 cells after 24 hrs by fibronectin-coated boyden chamber assay; assay type: functional, cell-based; how it was run: as §2
[11] = Antiinvasive activity in mouse B16F10 cells after 24 hrs by matrigel assay in presence of HGF; assay type: functional, cell-based; settings: b16-f10; how it was run: as §1
[12] = Cytotoxicity against mouse B16F10 cells; assay type: cell-based; settings: b16-f10
MDA-MB-435 [13] = assay: Cytotoxicity against human MDA-MB-435 cells; assay type: cell-based
[14] = Homo sapiens, DU-145, 72 h, read-out: IC50
[15] = Homo sapiens, MDA-MB-231, 72 h, read-out: IC50
[16] = Homo sapiens, Caco-2, 72 h, read-out: IC50

| Compound | EC50 (MDA-MB-435 [1]) | Ki (MDA-MB-435 [2]) | IC50 (MDA-MB-435 [3]) | Ki (MDA-MB-435 [4]) | IC50 (DU-145; [14]) | IC50 (MDA-MB-231; [15]) | IC50 [5] | IC50 [6] | Ki [7] | Ki [8] | Ki [9] | IC50 (Caco-2; [16]) | Ki (MDA-MB-435 [10]) | Ki [11] | Activity [12] | Activity (MDA-MB-435 [13]) | IC50 (DU-145; du-145) | IC50 (MDA-MB-231; mda-mb-231) | IC50 (Caco-2; caco-2) |
| --- | --- | --- | --- | --- | --- | --- | --- | --- | --- | --- | --- | --- | --- | --- | --- | --- | --- | --- | --- |
| O=[P@@]1(c2ccccc2)O[C@H](COCc2ccccc2)[C@@H](OCc2ccccc2)[C@H](OCc2ccccc2)[C@@H]1I | 28 nM | 25 nM | 0.55 nM | 43 nM | 215 nM | 466 nM | 7.7 nM | 229 nM | 44 nM | 17 nM | 16 nM | 20500 nM | 29 nM | 29 nM | – | – | – | – | – |
| O=[P@@]1(c2ccccc2)O[C@H](COCc2ccccc2)[C@@H](OCc2ccccc2)[C@H](OCc2ccccc2)[C@H]1I | 35 nM | 23 nM | 0.3 nM | 101 nM | 104 nM | 478 nM | 4 nM | 13 nM | 35 nM | 16 nM | 20 nM | 28600 nM | 28 nM | 37 nM | Toxic | Toxic | – | – | – |
| O=[P@@]1(c2ccccc2)O[C@H](COCc2ccccc2)[C@@H](OCc2ccccc2)[C@H](OCc2ccccc2)[C@@H]1Br | 13 nM | 34 nM | 0.2 nM | 46 nM | 102 nM | 445 nM | 4.6 nM | 11.6 nM | 21 nM | 10 nM | 46 nM | 24700 nM | 39 nM | 17 nM | – | – | – | – | – |
| O=[P@@]1(c2ccccc2)O[C@H](COCc2ccccc2)[C@@H](OCc2ccccc2)[C@H](OCc2ccccc2)[C@H]1Br | 30 nM | 42 nM | 0.35 nM | 78 nM | 86.5 nM | 432 nM | 3.8 nM | 15.8 nM | 50 nM | 20 nM | 30 nM | 29500 nM | 28 nM | 32 nM | – | – | – | – | – |
| O=[P@@]1(c2ccccc2)O[C@H](COCc2ccccc2)[C@@H](OCc2ccccc2)[C@H](OCc2ccccc2)[C@H]1Cl | 35 nM | 32 nM | 1.6 nM | 52 nM | 226 nM | 359 nM | 7.7 nM | 1170 nM | 380 nM | 13 nM | 18 nM | 24800 nM | 36 nM | 37 nM | Toxic | Toxic | – | – | – |
| O=[P@]1(c2ccccc2)C=C(OCc2ccccc2)[C@H](OCc2ccccc2)[C@@H](COCc2ccccc2)O1 | – | – | 0.52 nM | – | 116 nM | 286 nM | 4.4 nM | 37.5 nM | – | – | – | 28400 nM | – | – | – | – | – | – | – |
| O=[P@@]1(c2ccccc2)O[C@H](COCc2ccccc2)[C@@H](OCc2ccccc2)[C@H](OCc2ccccc2)[C@H]1F | 31 nM | 34 nM | 1.45 nM | 66 nM | – | – | 1.7 nM | 12.1 nM | 40 nM | 16 nM | 22 nM | – | 28 nM | 33 nM | – | – | Not Active | Not Active | Not Active |
| O=[P@@]1(c2ccccc2)O[C@H](COCc2ccccc2)[C@@H](OCc2ccccc2)[C@H](OCc2ccccc2)[C@@H]1Cl | 36 nM | 23 nM | – | 41 nM | – | – | – | – | 34 nM | 19 nM | 49 nM | – | 28 nM | 35 nM | – | – | – | – | – |
